Data published in ChEMBL document CHEMBL5107939, “Optimization of brain-penetrant picolinamide derived leucine-rich repeat kinase 2 (LRRK2) inhibitors” (RSC Med Chem, 2021).

Experiments:
[1] = Plasma clearance in po dosed CD rat measured after 120 mins by LC-MS/MS analysis; type: ADME, organism-based
[2] = biological target: T1, Leucine-rich repeat serine/threonine-protein kinase 2 (Homo sapiens, UniProt Q5S007, G2019S); experiment: Inhibition of human LRRK2 G2019S mutant expressed in human SH-SY5Y cells assessed as inhibition of tetracycline induced LRRK2 phosphorylation at Ser935 residue incubated for 90 mins by MSD assay; type: cell-based
Outline: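 SH-SY5Y neuroblastoma cells carrying LRRK2 G2019S, grown in DMEM/F-12 with GlutaMax, 10% Tet-free FBS, nonessential amino acids and pen-strep at 37 °C, 5% CO2. Expression induced with Tet (2 µg/ml) 48-72 h before treatment. Compound exposure 90 min. Lysates captured on anti-LRRK2-coated MSD plates, probed for pSer935 or total LRRK2 with Sulfo-Tag read-out. IC50 from standard 4P fit of % inhibition.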

[3] = biological target: T1, Leucine-rich repeat serine/threonine-protein kinase 2; experiment: Inhibition of recombinant human GST20 tagged truncated LRRK2 G2019S mutant assessed as substrate phosphorylation preincubated for 15 mins followed by substrate addition and measured after 90 mins using fluorescein-labeled LRRK2tide as substrate in presence of ATP by TR-FRET based Lanthascreen kinase activity assay
Outline: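 Enzyme 1.25 nM in 50 mM Tris pH 8.5, 10 mM MgCl2, 0.01% Brij-35, 1 mM EGTA, 2 mM DTT, 0.05 mM orthovanadate. Compound (top 9.99 µM in DMSO, ten-point serial dilution) preincubated 15 min at RT. […] Stopped with EDTA plus 2 nM Tb anti-pERM, 1 h RT. 520/495 nm ratio read. IC50 from 4-parameter logistic fit, mean of several runs.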

[4] = MRT in po dosed CD rat measured after 120 mins by LC-MS/MS analysis; type: ADME, organism-based; settings: in vivo
[5] = species: Homo sapiens; experiment: Selectivity ratio, ratio of IC50 for inhibition of CLK2 (unknown origin) to IC50 for inhibition of recombinant human GST20 tagged truncated LRRK2 G2019S mutant
[6] = biological target: Dual specificity protein kinase CLK2 (Homo sapiens, UniProt P49760); experiment: Inhibition of CLK2 (unknown origin) assessed as substrate phosphorylation using coumarin and fluorescein-labeled peptide as substrate incubated for 1 hr by Z'-LYTE kinase assay
Outline: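 CLK2 Z'-LYTE coupled-enzyme kit format, 10-point titration from DMSO; enzyme, substrate and compound reacted 1 h at ambient temperature; after development solution, read at excitation 400 nm; activity from coumarin 445 nm/fluorescein 520 nm emission ratio.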

[7] = Intrinsic clearance in po dosed CD rat measured after 120 mins by LC-MS/MS analysis; type: ADME, organism-based; settings: in vivo, 2 h
[8] = Mutagenicity in Salmonella typhimurium TA100 at 30 to 5000 ug in presence of S9 metabolic activation system for 48 hrs by ames test; type: toxicity, Salmonella enterica subsp. enterica serovar Typhimurium; settings: dose 30-5000 µg
Outline: (§1)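 Plate incorporation Ames test with S9 from phenobarbital/beta-naphthoflavone-induced male Wistar Han rat liver; 30, 100, 300, 1000, 3000, 5000 µg/plate; triplicate minimal glucose agar plates with trace histidine; 48 h at 37 °C; positive if 2-fold revertant increase over vehicle with dose relation.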

[9] = Mutagenicity in Salmonella typhimurium TA98 at 30 to 5000 ug in presence of S9 metabolic activation system for 48 hrs by ames test; type: toxicity, Salmonella enterica subsp. enterica serovar Typhimurium; settings: dose 30-5000 µg; outline: as §1
[10] = Mutagenicity in Salmonella typhimurium TA1535 at 30 to 5000 ug in presence of S9 metabolic activation system for 48 hrs by ames test; type: toxicity, Salmonella enterica subsp. enterica serovar Typhimurium; settings: in vitro, dose 30-5000 µg; outline: as §1
[11] = biological target: Sodium channel protein type 5 subunit alpha (Homo sapiens, UniProt Q14524); experiment: Inhibition of human NaV1.5 expressed in HEK293 by PatchXpress automated patch clamp assay; type: cell-based
[12] = MRT in po dosed Beagle dog and measured upto 24 hrs by LC-MS/MS analysis; type: ADME, organism-based, Canis lupus familiaris; settings: in vivo
[13] = Intrinsic clearance in po dosed Beagle dog and measured upto 24 hrs by LC-MS/MS analysis; type: ADME, organism-based, Canis lupus familiaris; settings: in vivo
[14] = tested on: P-gp (rat Mdr1a); experiment: Substrate activity at P-gp (unknown origin) expressed in LLC-PK1 cells transfected with rat Mdr1a assessed as apparent permeability at 1 uM incubated for 3 hrs by LC-MSMS analysis; type: ADME, cell-based, Sus scrofa; settings: pig
[15] = Plasma clearance in po dosed Beagle dog and measured upto 24 hrs by LC-MS/MS analysis; type: ADME, organism-based, Canis lupus familiaris
[16] = tested on: P-gp (rat Mdr1a); experiment: Substrate activity at P-gp (unknown origin) expressed in LLC-PK1 cells transfected with rat Mdr1a assessed as efflux ratio of apparent permeability across basolateral to apical side to apparent permeability across apical to basolateral side at 1 uM incubated for 3 hrs by LC-MSMS analysis; type: ADME, cell-based, Sus scrofa; settings: pig
[17] = Brain to plasma permeability coefficient, Kp in CD rat plasma assessed as unbound fraction at 3 to 100 mg/kg, po and measured after 2 hrs by LC/MS/MS analysis; type: ADME, organism-based; settings: in vivo, dose 3-100 mg/kg
[18] = In vivo inhibition of LRRK2 in CD rat assessed as reduction in serine 935 phosphorylated LRRK2 in striatum at 10 mg/kg, po and measured after 2 hrs by MSD immunoassay; type: functional
Outline: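 Male CD rats (125-150 g) dosed orally with compound suspended in 10% Tween 80 (5 mL/kg) or vehicle, euthanized by CO2 2 h later; striatum dissected, frozen on dry ice; pSer935 LRRK2 measured by MSD immunoassay as pSer935/total LRRK2 ratio, mean ± S.E.M.; one-way ANOVA with Dunnett's post hoc test.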

Chain of Dual specificity protein kinase CLK2 (P49760 whole entry): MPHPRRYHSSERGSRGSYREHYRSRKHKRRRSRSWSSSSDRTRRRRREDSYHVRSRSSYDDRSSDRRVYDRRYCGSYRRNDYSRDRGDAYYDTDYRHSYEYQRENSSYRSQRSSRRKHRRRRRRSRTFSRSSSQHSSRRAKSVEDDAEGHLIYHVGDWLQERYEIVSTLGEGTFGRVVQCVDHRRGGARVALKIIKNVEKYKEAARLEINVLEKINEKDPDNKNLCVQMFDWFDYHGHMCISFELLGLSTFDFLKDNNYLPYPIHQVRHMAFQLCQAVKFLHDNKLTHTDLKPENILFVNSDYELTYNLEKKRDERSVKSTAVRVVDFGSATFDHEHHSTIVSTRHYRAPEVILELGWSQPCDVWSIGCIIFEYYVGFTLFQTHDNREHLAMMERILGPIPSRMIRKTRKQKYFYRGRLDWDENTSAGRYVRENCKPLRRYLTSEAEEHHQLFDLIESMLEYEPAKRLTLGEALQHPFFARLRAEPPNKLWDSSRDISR
T1 sequence (Q5S007 whole entry G2019S): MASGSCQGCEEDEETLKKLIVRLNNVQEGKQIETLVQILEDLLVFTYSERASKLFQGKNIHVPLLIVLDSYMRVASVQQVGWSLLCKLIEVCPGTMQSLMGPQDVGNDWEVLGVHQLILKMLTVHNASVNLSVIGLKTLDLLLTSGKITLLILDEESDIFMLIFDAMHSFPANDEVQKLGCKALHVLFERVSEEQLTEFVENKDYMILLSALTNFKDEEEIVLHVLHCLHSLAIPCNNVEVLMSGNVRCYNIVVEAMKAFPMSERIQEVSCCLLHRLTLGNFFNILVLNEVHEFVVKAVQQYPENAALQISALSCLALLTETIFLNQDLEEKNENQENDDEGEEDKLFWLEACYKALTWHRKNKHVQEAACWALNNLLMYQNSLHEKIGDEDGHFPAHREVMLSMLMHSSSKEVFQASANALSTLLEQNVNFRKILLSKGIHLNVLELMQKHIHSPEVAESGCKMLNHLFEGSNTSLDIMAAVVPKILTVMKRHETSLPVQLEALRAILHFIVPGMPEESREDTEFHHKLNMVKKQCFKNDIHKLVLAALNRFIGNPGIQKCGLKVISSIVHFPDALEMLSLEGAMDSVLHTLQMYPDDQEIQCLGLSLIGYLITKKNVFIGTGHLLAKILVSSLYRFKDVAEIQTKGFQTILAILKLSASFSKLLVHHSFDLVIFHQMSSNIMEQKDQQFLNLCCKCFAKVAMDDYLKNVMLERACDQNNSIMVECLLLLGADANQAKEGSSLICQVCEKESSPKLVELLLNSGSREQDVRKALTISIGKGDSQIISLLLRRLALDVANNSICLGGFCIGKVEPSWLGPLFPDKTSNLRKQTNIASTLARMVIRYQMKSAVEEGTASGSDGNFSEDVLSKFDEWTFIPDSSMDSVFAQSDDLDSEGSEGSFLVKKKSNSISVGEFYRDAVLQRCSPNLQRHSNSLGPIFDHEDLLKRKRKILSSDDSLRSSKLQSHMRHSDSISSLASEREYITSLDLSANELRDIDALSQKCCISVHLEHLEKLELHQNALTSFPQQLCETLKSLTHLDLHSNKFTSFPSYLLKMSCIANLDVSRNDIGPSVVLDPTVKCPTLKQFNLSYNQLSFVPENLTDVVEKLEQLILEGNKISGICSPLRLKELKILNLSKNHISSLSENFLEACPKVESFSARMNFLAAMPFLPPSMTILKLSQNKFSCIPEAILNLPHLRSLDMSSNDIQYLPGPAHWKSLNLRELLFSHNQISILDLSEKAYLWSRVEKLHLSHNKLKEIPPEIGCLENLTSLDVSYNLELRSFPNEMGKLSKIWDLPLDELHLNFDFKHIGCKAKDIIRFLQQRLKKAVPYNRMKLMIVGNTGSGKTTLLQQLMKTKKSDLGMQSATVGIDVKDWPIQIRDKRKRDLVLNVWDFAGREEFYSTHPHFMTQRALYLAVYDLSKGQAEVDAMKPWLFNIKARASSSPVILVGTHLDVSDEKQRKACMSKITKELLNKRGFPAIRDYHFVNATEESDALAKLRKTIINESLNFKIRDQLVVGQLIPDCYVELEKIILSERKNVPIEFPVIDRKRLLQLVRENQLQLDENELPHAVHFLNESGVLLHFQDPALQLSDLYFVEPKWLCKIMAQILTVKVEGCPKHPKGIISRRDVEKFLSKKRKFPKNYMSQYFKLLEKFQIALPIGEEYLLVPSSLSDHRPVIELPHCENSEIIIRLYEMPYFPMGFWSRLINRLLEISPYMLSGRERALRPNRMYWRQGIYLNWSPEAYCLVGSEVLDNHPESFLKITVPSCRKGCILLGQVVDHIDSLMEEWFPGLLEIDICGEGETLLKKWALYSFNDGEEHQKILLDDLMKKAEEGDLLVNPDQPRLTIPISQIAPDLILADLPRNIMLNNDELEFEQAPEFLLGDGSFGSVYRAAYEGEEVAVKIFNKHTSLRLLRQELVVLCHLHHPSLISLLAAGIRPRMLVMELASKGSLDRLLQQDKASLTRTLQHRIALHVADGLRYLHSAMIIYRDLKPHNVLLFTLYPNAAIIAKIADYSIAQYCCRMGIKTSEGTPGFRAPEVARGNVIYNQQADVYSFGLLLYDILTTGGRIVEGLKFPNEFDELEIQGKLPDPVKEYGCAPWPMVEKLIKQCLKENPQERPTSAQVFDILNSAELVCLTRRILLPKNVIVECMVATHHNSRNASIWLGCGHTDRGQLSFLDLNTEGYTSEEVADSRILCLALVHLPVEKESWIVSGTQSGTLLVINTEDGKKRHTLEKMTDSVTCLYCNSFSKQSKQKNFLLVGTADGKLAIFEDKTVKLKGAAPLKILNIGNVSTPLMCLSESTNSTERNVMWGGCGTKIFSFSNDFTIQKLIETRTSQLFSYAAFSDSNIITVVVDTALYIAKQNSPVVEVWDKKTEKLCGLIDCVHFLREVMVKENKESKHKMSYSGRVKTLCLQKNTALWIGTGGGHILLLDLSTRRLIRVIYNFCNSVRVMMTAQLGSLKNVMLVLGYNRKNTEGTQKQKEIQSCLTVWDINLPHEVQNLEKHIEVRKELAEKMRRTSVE
Chain of Sodium channel protein type 5 subunit alpha (Q14524 whole entry): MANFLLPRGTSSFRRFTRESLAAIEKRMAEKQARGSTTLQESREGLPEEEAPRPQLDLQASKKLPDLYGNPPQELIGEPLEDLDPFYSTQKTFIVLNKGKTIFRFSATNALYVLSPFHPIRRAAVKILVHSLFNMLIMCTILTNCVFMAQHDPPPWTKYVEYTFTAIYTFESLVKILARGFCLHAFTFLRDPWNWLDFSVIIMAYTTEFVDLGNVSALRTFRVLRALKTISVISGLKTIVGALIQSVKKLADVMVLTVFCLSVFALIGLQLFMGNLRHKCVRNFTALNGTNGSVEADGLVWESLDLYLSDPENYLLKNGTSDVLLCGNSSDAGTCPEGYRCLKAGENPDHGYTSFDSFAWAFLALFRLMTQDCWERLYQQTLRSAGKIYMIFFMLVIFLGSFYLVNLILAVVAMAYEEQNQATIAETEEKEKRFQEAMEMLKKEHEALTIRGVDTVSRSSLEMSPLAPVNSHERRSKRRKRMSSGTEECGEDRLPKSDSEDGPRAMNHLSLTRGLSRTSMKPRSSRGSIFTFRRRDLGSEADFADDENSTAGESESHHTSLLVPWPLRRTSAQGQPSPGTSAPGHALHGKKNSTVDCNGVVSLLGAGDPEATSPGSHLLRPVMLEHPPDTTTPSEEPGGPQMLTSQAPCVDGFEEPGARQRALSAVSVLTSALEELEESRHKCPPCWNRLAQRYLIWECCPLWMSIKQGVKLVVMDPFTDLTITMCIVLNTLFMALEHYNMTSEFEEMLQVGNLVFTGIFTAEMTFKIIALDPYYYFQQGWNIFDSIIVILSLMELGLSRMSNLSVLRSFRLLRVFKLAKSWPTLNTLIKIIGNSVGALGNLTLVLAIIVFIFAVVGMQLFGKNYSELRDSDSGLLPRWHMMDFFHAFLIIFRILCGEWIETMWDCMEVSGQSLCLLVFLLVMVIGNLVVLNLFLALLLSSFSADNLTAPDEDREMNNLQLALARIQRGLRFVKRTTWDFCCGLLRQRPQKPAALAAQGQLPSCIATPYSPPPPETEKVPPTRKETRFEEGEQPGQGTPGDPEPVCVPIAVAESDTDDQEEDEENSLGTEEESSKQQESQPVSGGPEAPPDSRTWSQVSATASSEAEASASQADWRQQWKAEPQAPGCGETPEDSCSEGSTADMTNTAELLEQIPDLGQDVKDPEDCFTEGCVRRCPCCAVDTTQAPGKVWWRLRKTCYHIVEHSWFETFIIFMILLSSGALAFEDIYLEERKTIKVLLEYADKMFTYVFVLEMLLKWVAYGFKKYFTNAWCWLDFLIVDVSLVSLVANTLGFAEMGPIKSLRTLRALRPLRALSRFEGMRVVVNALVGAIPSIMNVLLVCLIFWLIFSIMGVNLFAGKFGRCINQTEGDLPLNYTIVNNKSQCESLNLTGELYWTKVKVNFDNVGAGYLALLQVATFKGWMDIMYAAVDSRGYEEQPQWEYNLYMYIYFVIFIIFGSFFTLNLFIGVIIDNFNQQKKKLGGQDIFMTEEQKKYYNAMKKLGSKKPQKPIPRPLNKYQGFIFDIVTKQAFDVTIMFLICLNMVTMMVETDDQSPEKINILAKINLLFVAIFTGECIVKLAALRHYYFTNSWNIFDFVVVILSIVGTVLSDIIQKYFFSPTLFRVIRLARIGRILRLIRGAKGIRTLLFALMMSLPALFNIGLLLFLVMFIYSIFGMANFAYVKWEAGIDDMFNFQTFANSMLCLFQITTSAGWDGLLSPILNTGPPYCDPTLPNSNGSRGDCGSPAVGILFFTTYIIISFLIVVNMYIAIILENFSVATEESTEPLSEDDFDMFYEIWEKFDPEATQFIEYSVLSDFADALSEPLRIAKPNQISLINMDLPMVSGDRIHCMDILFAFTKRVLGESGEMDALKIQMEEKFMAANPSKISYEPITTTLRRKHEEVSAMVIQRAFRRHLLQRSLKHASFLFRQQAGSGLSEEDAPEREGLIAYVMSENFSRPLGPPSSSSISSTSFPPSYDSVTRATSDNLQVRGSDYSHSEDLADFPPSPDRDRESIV

SMILES	IC50 [2] [nM]	IC50 [3] [nM]	Ratio IC50 [5]	IC50 [6] [nM]	also measured
CC(C)(O)[C@@H]1CCN(c2cnc(C(F)(F)F)c(NC(=O)c3cccc(-c4cnn(C5CCC5)c4)n3)c2)C1	1.3	19	5	91	CL/F [1]: 31.4 mL/min/kg; MRT [4]: 2.1 h
Cc1cnc(N2C[C@@H](C)O[C@@H](C)C2)cc1NC(=O)c1cccc(-c2cnn(C)c2)n1	24	9	14	124	–
C[C@H]1CN(c2cc(NC(=O)c3cccc(-c4cnn(C)c4)n3)c(C(F)(F)F)cn2)CCN1C1COC1	–	1.5	5	8	CL/F [1]: 2.7 mL/min/kg; CL [7]: 4081 mL/min/kg; MRT [4]: 2.2 h
CC(C)(O)[C@@H]1CCN(c2cnc(C(F)(F)F)c(N)c2)C1	–	–	–	–	Activity [8]: Non-Toxic; Activity [9]: Non-Toxic; Activity [10]: Non-Toxic
Cn1cc(-c2cccc(C(=O)Nc3cnn(C4CCC4)c3)n2)cn1	905	53	112	5960	–
CC(C)(O)[C@@H]1CCN(c2cnc(C(F)(F)F)c(NC(=O)c3cccc(-c4cnn(CC(F)(F)F)c4)n3)c2)C1	0.7	10	42	442	CL/F [1]: 42 mL/min/kg; CL [7]: 2780 mL/min/kg; MRT [4]: 1.7 h; IC50 [11]: 30000 nM
CC(C)(O)[C@@H]1CCN(c2cnc(C(F)(F)F)c(NC(=O)c3cccc(-c4cnn(CC5CC5)c4)n3)c2)C1	0.4	8.6	3	23	CL/F [1]: 38 mL/min/kg; CL [7]: 78464 mL/min/kg; MRT [4]: 2.9 h
COC1CN(c2cc(NC(=O)c3cccc(-c4cnn(C)c4)n3)c(C(F)(F)F)cn2)C1	2.8	28	2.4	67	–
Cn1cc(-c2cccc(C(=O)Nc3cc(N4CC[C@@H](C(C)(C)O)C4)cnc3C(F)(F)F)n2)cn1	21	17	4	62	MRT [12]: 9.4 h; CL/F [1]: 6.7 mL/min/kg; CL [7]: 271 mL/min/kg; CL [13]: 1029 mL/min/kg; MRT [4]: 4.9 h; Papp at 3 h, 1 µM [14]: 29 ×10⁻⁶ cm/s; CL/F [15]: 4.8 mL/min/kg; efflux ratio at 3 h, 1 µM [16]: 0.94; Kp [17]: 0.4
CCn1cc(-c2cccc(C(=O)Nc3cc(N4CC[C@@H](C(C)(C)O)C4)cnc3C(F)(F)F)n2)cn1	7	40	–	30	–
Cn1cc(-c2cccc(C(=O)Nc3cnn(C4CCC4)c3)c2F)cn1	1650	70	10	716	–
C[C@@H]1[C@H](O)CCN1c1cc(NC(=O)c2cccc(-c3cnn(C)c3)n2)c(C(F)(F)F)cn1	3	5	–	86	–
C[C@@H]1[C@@H](O)CN1c1cc(NC(=O)c2cccc(-c3cnn(C)c3)n2)c(C(F)(F)F)cn1	2	2	–	12	–
Cc1nc(N)cc(N2CC[C@@H](C(C)(C)O)C2)n1	–	–	–	–	Activity [8]: Non-Toxic; Activity [9]: Non-Toxic; Activity [10]: Non-Toxic
CC(C)(O)[C@@H]1CCN(c2cc(N)c(C(F)(F)F)cn2)C1	–	–	–	–	Activity [8]: Toxic; Activity [9]: Toxic; Activity [10]: Toxic
Cn1cc(-c2cccc(C(=O)Nc3cc(N4CC(O)C4)ncc3C(F)(F)F)n2)cn1	7.5	4.8	13	64	–
Cn1cc(-c2cccc(C(=O)Nc3cc(N4CC5(C(C)(C)O)CC4C5)ncc3C(F)(F)F)n2)cn1	2	9	–	9.6	–
C[C@@H]1CN(c2cc(NC(=O)c3cccc(-c4cnn(C)c4)n3)c(C(F)(F)F)cn2)C[C@H](C)O1	1.5	4	5	21	–
Cn1cc(-c2nc(C(=O)Nc3cnn(C4CCC4)c3)cs2)cn1	271	–	8.5	119	–
Cn1cc(-c2nccc(C(=O)Nc3cnn(C4CCC4)c3)n2)cn1	953	–	505	17200	–
C[C@@H]1CN(c2cc(-c3n[nH]c4ccc(OC5(C)CC5)cc34)ncn2)C[C@H](C)O1 [MLi-2]	–	–	–	–	inhibition in vivo at 10 mg/kg [18]: 72%
CC(C)(O)[C@@H]1CCN(c2cnc(C(F)(F)F)c(NC(=O)c3cccc(-c4cnn(CC5(C(F)(F)F)CC5)c4)n3)c2)C1	0.3	8	59	470	CL/F [1]: 87 mL/min/kg; MRT [4]: 1.2 h
Cc1nc(NC(=O)c2cccc(-c3cnn(C)c3)n2)cc(N2CC[C@@H](C(C)(C)O)C2)n1	42	4	–	255	–
